Our source for the yeast fitness values is the RNAGym collection of RNA variant scans (doi:10.1126/science.aae0568).

Variants at the floor of the assay were thinned out.

The labels stand for the following.
B1: tRNA (parent)
chain: GUUCCGUUGGCGUAAUGGUAACGCGUCUCCCUCCUAAGGAGAAGACUGCGGGUUCGAGUCCCGUACGGAACG

Variants of B1 are the subject of this series. The experiment in a line: yeast fitness relative to wild type (ratio to wild type); higher = fitter; tRNA-Arg(CCU), competitive growth, 37 C, YPD. The method in brief: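 Genotype frequency changes were the basis for Darwinian fitness relative to wild type. The frequencies came from 100-nucleotide paired-end sequencing of gene amplicons from the start population and each end population of pooled yeast strains with tRNA-Arg(CCU) gene variants at the native locus. Competition ran in YPD at 37°C for 24 hours in six replicates, genotypes needed ≥ 100 starting reads, and estimates < 0.5 were set to 0.5.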
Turning to GUUCCGUUGGCGUAAUGGUAACGCGUCUCCCUCCUACGGAGAUGACUGCGGGUUCGAGUCCCGUACGGAACG [A37C A43U], the yeast fitness turned out to be 0.992. The same measure for GUUCCGUUGGCGUAAUGGUAACGCGUCUCCCUCCUACGGAGAGGACUGCGGGUUCGAGUCCCGUACGGAACG [A37C A43G]: 0.988. The same measure for GUUCCGUUGGCGUAAUGGUAACGCGUCUCCCUCCUUAGGAGAAGACUGCGGGUUCGAGUCCCCUACGGAACG [A36U G63C]: not above 0.5; for GUUCCGUUGGCGUAAUGGUAACGCGUCUCCCUCCUUAGGAGAAGACUGCUGGUUCGUGUCCCGUACGGAACG [A36U G50U A57U]: 0.616. The same measure for GUUCCGUUGGCGUAAUGGUAACGCGUCUCCCUCCUUAGGAGAAGACGGCGGGUUCGAGUCACGUACGGAUCG [A36U U47G C61A A70U]: not above 0.5; for GUUCCGUUGGCGUAAUGGUAACGCGUCUCCCUCCUACGGAGAAGACUGCGGGUUUGAGUCCCAUACCGAACG [A37C C55U G63A G67C]: 0.617. For GUUCCGUUGGCGUAAUGGUAACGCGUCUCCCUCCUUAGGAGAAAACUGCGGGUUCGAGUCCCGUACGGAGCG [A36U G44A A70G], the yeast fitness is not above 0.5. GUUCCGUUGGCGUAAUGGUAACGCGUCUCCCUCCUACGGAGAAGACUGUGGGUUCGAGUGCCGUACGGAACG [A37C C49U C60G]: the yeast fitness is not above 0.5. With GUUCCGUUGGCGUAAUGGUAACGCGUCUCCCUCCUUAGGAGAAGACUGCGGGUCCGAGUCCCGUACGGAACG [A36U U54C] the figure was 0.559. The same measure for GUUCCGUUGGCGUAAUGGUAACGCGUCUCCCUCCUUAGGAGAAGACUGCGGGUUCAAGUCCCGUAUGGAACG [A36U G56A C66U]: not above 0.5; for GUUCCGUUGGCGUAAUGGUAACGCGUCUCCCUCCUACGGAGAAGACUGCGGGUUCGAGUCCCGUACGGAACG [A37C]: 0.913; for GUUCCGUUGGCGUAAUGGUAACGCGUCUCCCUCCUACGGAGAAGACUGCGGGUUCGAGUCCGGUACGGCACG [A37C C62G A69C]: not above 0.5. The same measure for GUUCCGUUGGCGUAAUGGUAACGCGUCUCCCUCCUACGGAGAAGACUGCGGGUUCGAGUGCCGUAGGGAGCG [A37C C60G C66G A70G]: not above 0.5; for GUUCCGUUGGCGUAAUGGUAACGCGUCUCCCUCCUACGGAGAAGACUGUGGGUUUGAGUCCCAUACCGAACG [A37C C49U C55U G63A G67C]: not above 0.5; for GUUCCGUUGGCGUAAUGGUAACGCGUCUCCCUCCUUAGGAGAAGACUGCCGGUUCGAGUCCCGUACGGAACG [A36U G50C]: 0.587. On to GUUCCGUUGGCGUAAUGGUAACGCGUCUCCCUCCUACGGAGAAGACUGUGGGUGCGAGUCCCGUACGGAACG [A37C C49U U54G], for which the yeast fitness was not above 0.5. Turning to GUUCCGUUGGCGUAAUGGUAACGCGUCUCCCUCCUACGGAGAAGACUGCGGGUUCGAGUCCUGUAGGGAACG [A37C C62U C66G], the yeast fitness was not above 0.5. Take GUUCCGUUGGCGUAAUGGUAACGCGUCUCCCUCCUACGGUGAAGACUGCGGCUUCGAGUCCCGUACGGGACG [A37C A40U G52C A69G]: the yeast fitness is not above 0.5. GUUCCGUUGGCGUAAUGGUAACGCGUCUCCCUCCUUAGGAGAAGACUGCGGGUUCGAGUCCCGUACCGAACG [A36U G67C]: the yeast fitness is 0.602. With GUUCCGUUGGCGUAAUGGUAACGCGUCUCCCUCCUUAGGAGAAGACUGCGGGUUCGAGUCCCGUACAGAACG [A36U G67A] the figure was 0.63; with GUUCCGUUGGCGUAAUGGUAACGCGUCUCCCUCCUACGGAGCAGAAUGCGGGUUCGAGUCCCGUACGGAACG [A37C A42C C46A], 0.948; with GUUCCGUUGGCGUAAUGGUAACGCGUCUCCCUCCUACGGAGAAGACUGCGGGUUGAAGUCCCGUACGGCACG [A37C C55G G56A A69C], not above 0.5. Regarding GUUCCGUUGGCGUAAUGGUAACGCGUCUCCCUCCUACGGAGAAGACUGCGGGUUCGAGUCCCGUAUGGAACG [A37C C66U], the yeast fitness worked out at 0.75. The same measure for GUUCCGUUGGCGUAAUGGUAACGCGUCUCCCUCCUACGGAGAAGACUGCGGGUUCGAGUCCCGUAGGGAACG [A37C C66G]: 0.586. With GUUCCGUUGGCGUAAUGGUAACGCGUCUCCCUCCUUAGGAGAAGACUGCGGGUUCGAGUCCCGCACGGAACG [A36U U64C] the figure was 0.581; with GUUCCGUUGGCGUAAUGGUAACGCGUCUCCCUCCUACGGAGUAGACUGAGGGUUCGAGUCCCGUUCGGAACG [A37C A42U C49A A65U], 0.609.

For the variant GUUCCGUUGGCGUAAUGGUAACGCGUCUCCCUCCUUAGGAGAAGACUGCGGGUUCCAGUCCCGUACGGUACG [A36U G56C A69U], the yeast fitness was found to be 0.669. With GUUCCGUUGGCGUAAUGGUAACGCGUCUCCCUCCUACGGAGAAGAUUGCGGGUUCGAGUCCCGUACGGCACG [A37C C46U A69C] the figure was 0.682; with GUUCCGUUGGCGUAAUGGUAACGCGUCUCCCUCCUUAGGAGAAGACUGCGGAUUCGAGUCCCCUACGGAACG [A36U G52A G63C], 0.558. Turning to GUUCCGUUGGCGUAAUGGUAACGCGUCUCCCUCCUACGGAGAAGACUGCGGGUUCGAGUCCCGUCCGGAACG [A37C A65C], the yeast fitness amounted to 0.797. With GUUCCGUUGGCGUAAUGGUAACGCGUCUCCCUCCUACGGAGAAGACUGGGGGUUCGCGUCCCGUACGGAGCG [A37C C49G A57C A70G], the yeast fitness was determined as 0.516.

Turning to GUUCCGUUGGCGUAAUGGUAACGCGUCUCCCUCCUACGGAGAAGACUGCGGGUUCGAGUCCUGUACGGAUCG [A37C C62U A70U], the yeast fitness is not above 0.5. On to GUUCCGUUGGCGUAAUGGUAACGCGUCUCCCUCCUACGGAGAAGAGUGCGGGUUCGAGUCCGGUACGGAACG [A37C C46G C62G], for which the yeast fitness came out at 0.654. For GUUCCGUUGGCGUAAUGGUAACGCGUCUCCCUCCUUAGGAGAAGACUGCGGGGUCGAGUCCCGUACGGUACG [A36U U53G A69U], the yeast fitness is not above 0.5. In the case of GUUCCGUUGGCGUAAUGGUAACGCGUCUCCCUCCUUAGGAGAAGACUGCAGGUUCGAGGCCCGUACGGAACG [A36U G50A U59G], the yeast fitness was not above 0.5. As to GUUCCGUUGGCGUAAUGGUAACGCGUCUCCCUCCUACGGAGAAGACUGCGGGUUCGUGUCCCGUACGGAACG [A37C A57U], the yeast fitness was found to be 0.633. For the variant GUUCCGUUGGCGUAAUGGUAACGCGUCUCCCUCCUACGGAGAAGACUGUGAGUUCGAGUCCCGUACGGAACG [A37C C49U G51A], the yeast fitness is not above 0.5.

Take GUUCCGUUGGCGUAAUGGUAACGCGUCUCCCUCCUUAGGAGAAGACCGCGGCUUCGAGUCCCGUACGGAACG [A36U U47C G52C]: the yeast fitness is not above 0.5.
